Blank lines part the entries; values can stand above or below the molecule they belong to. Activity calls are given as the source filed them. No cut-off for these calls is given here.
What was measured:
[1] = Resistance index, ratio of IC50 for ring stage chloroquine-resistant Plasmodium falciparum Dd2 to IC50 for ring stage chloroquine-sensitive Plasmodium falciparum 3D7; assay type: functional
[2] = Inhibition of Plasmodium falciparum falcipain-2 using benzyloxycarbonyl-Phe-Arg-7-amino-4-methyl coumarin hydrochloride as substrate preincubated for 10 mins prior substrate addition by fluorimetric assay
Procedure, shortened: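 Recombinant falcipain-2 (2 μg) was preincubated 10 min at room temperature with or without compound, in triplicate. Buffer was 100 mM sodium acetate pH 5.5 with 10 mM DTT and 1% final DMSO. Z-Phe-Arg-AMC was then added at 10 μM final. AMC release was read at ex 355/em 460 nm. IC50 was taken by visual matching of 50% inhibition.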

Plasmodium falciparum [3] = assay: Antimalarial activity against ring stage chloroquine-sensitive Plasmodium falciparum 3D7 infected in human O positive erythrocytes after 48 hrs by SYBR green 1 fluorescence assay; assay type: functional, organism-based; details: 3D7, 48 h
Procedure, shortened: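 P. falciparum 3D7 in O+ human erythrocytes in complete RPMI with Albumax at 37 °C under 5% O2/5% CO2. Culture was sorbitol-synchronized to rings and plated at 2% hematocrit, 1% parasitemia. Drug range was 0–100 μM with 0.4% final DMSO, in triplicate. After 48 h, SYBR Green I fluorescence was read (ex 497/em 520 nm). IC50 was taken by visual matching of 50% growth inhibition.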

[4] = Therapeutic index, ratio of IC50 for human HeLa cells to IC50 for ring stage chloroquine-sensitive Plasmodium falciparum 3D7; assay type: cell-based; details: read-out: Ratio IC50
Procedure, shortened: (§1)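 HeLa or L929 fibroblasts were seeded at 10^4 cells per well in RPMI with 10% FBS, left overnight, then exposed 24 h at 37 °C, 5% CO2. MTT was added for 3 h; formazan was dissolved in DMSO and read at 570 nm. IC50 came from dose–response curves. Index = IC50(mammalian)/IC50(Pf 3D7, SYBR Green assay).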

[5] = Resistance index, ratio of IC50 for ring stage chloroquine-resistant Plasmodium falciparum INDO to IC50 for ring stage chloroquine-sensitive Plasmodium falciparum 3D7; assay type: functional
[6] = Therapeutic index, ratio of IC50 for […] cells to IC50 for ring stage chloroquine-sensitive Plasmodium falciparum 3D7; assay type: cell-based; details: mouse, read-out: Ratio IC50; procedure, shortened: as §1
Plasmodium falciparum [7] = assay: Antimalarial activity against ring stage chloroquine-resistant Plasmodium falciparum INDO infected in human O positive erythrocytes after 48 hrs by SYBR green 1 fluorescence assay; assay type: functional, organism-based
Procedure, shortened: (§2)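 Ring-stage cultures were sorbitol-synchronized in O+ human erythrocytes in RPMI 1640 with 0.5% Albumax, hypoxanthine and gentamicin, then plated at 2% hematocrit and 1% parasitemia. Drugs were tested at 0–100 μM (final DMSO 0.4%) in triplicate for 48 h at 37 °C under 5% O2/5% CO2/90% N2. Read-out was SYBR Green I (ex 497/em 520 nm). IC50 was read visually as 50% growth inhibition, with chloroquine as control.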

Plasmodium falciparum [8] = assay: Antimalarial activity against ring stage chloroquine-resistant Plasmodium falciparum Dd2 infected in human O positive erythrocytes after 48 hrs by SYBR green 1 fluorescence assay; assay type: functional, organism-based; details: Dd2, 48 h; procedure, shortened: as §2
Plasmodium falciparum [9] = assay: Induction of apoptosis in chloroquine-sensitive Plasmodium falciparum 3D7 trophozoites assessed as nuclear condensation at 6 uM at 24 hrs by Giemsa staining; assay type: functional, organism-based
Plasmodium falciparum [10] = assay: Induction of apoptosis in ring stage chloroquine-sensitive Plasmodium falciparum 3D7 assessed as chromatin fragmentation at 6 uM at 18 hrs by Hoechst 33342 staining; assay type: functional, organism-based
Plasmodium falciparum [11] = assay: Inhibition of RBC invasion of chloroquine-sensitive Plasmodium falciparum 3D7 schizonts at 6 uM treated for 8 hrs followed by washout measured after 48 hrs by Giemsa staining; assay type: functional, organism-based
Procedure, shortened: (§3)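 Highly synchronized 3D7 schizonts were exposed to drug for 8 h under normal culture conditions, alongside untreated controls. After a media wash, cultures were incubated for 48 h with or without drug. Giemsa-stained thin smears were examined microscopically for parasitemia and stage, and compared with control.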

Plasmodium falciparum [12] = assay: Induction of apoptosis in chloroquine-sensitive Plasmodium falciparum 3D7 trophozoites assessed as chromatin fragmentation at 6 uM at 18 hrs by Hoechst 33342 staining; assay type: functional, organism-based
Procedure, shortened: (§4)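 3D7 trophozoite cultures were treated 18 or 24 h, and ring cultures 24, 42 or 48 h. Parasites were stained with Hoechst 33342 for 10 min at room temperature, washed with PBS, and smeared. Condensed or fragmented chromatin (blue, 460 nm) was viewed by fluorescence microscopy.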

Plasmodium falciparum [13] = assay: Antimalarial activity against chloroquine-sensitive Plasmodium falciparum 3D7 assessed as inhibition of schizonts growth at 6 uM treated for 8 hrs followed by washout measured after 48 hrs by Giemsa staining; assay type: functional, organism-based; procedure, shortened: as §3
Plasmodium falciparum [14] = assay: Induction of internucleosomal fragmentation in ring stage chloroquine-sensitive Plasmodium falciparum 3D7 at 6 uM at 24 hrs by Hoechst 33342 staining; assay type: functional, organism-based; procedure, shortened: as §4
Plasmodium falciparum [15] = assay: Growth inhibition of chloroquine-sensitive Plasmodium falciparum 3D7 schizonts at 6 uM treated for 8 hrs following washout incubated for 48 hrs in drug free medium by Giemsa staining; assay type: functional, organism-based
Procedure, shortened: (§5)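 Highly synchronized 3D7 cultures were exposed by stage: rings 48 h, trophozoites 24 h, schizonts 8 h. After a media wash, cultures grew 48 h in drug-free complete RPMI, in triplicate. Giemsa smears were read by counting 3000 cells per stage; pycnotic parasites were scored nonviable. Inhibition is percent of drug-free control.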

Plasmodium falciparum [16] = assay: Reduction in parasitemia of ring stage chloroquine-sensitive Plasmodium falciparum 3D7 at 6 uM after 48 hrs by Giemsa staining; assay type: functional, organism-based
Plasmodium falciparum [17] = assay: Growth inhibition of chloroquine-sensitive Plasmodium falciparum 3D7 trophozoites at 6 uM treated for 24 hrs following washout incubated for 48 hrs in drug free medium by Giemsa staining; assay type: functional, organism-based; procedure, shortened: as §5
Plasmodium falciparum [18] = assay: Induction of apoptosis in ring stage chloroquine-sensitive Plasmodium falciparum 3D7 assessed as nuclear condensation at 6 uM at 24 hrs by Giemsa staining; assay type: functional, organism-based
Plasmodium falciparum [19] = assay: Antimalarial activity against chloroquine-sensitive Plasmodium falciparum 3D7 assessed as merozoites egress at 6 uM treated for 8 hrs followed by washout measured after 48 hrs by Giemsa staining; assay type: functional, organism-based; procedure, shortened: as §3
Plasmodium falciparum [20] = assay: Induction of apoptosis in ring stage chloroquine-sensitive Plasmodium falciparum 3D7 assessed as chromatin condensation at 6 uM at 18 hrs by Hoechst 33342 staining; assay type: functional, organism-based
Plasmodium falciparum [21] = assay: Induction of internucleosomal fragmentation in chloroquine-sensitive Plasmodium falciparum 3D7 trophozoites at 6 uM at 24 hrs by Hoechst 33342 staining; assay type: functional, organism-based; procedure, shortened: as §4
Plasmodium falciparum [22] = assay: Induction of apoptosis in chloroquine-sensitive Plasmodium falciparum 3D7 trophozoites assessed as disruption of mitochondrial membrane potential at 6 uM by JC-1 staining; assay type: functional, organism-based
Procedure, shortened: (§6)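 3D7 ring cultures were treated 24, 42 or 48 h, and trophozoite cultures 18 or 24 h. Parasites were stained with JC-1 for 20 min at 37 °C and viewed as wet mounts by fluorescence microscopy. Red-orange aggregate signal (590 nm) indicates intact ΔΨm; green monomer signal (525 nm) indicates dissipation.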

Plasmodium falciparum [23] = assay: Growth inhibition of ring stage chloroquine-sensitive Plasmodium falciparum 3D7 at 6 uM treated for 48 hrs followed by washout measured after 48 hrs by Giemsa staining; assay type: functional, organism-based; procedure, shortened: as §5
Plasmodium falciparum [24] = assay: Reduction in parasitemia of chloroquine-sensitive Plasmodium falciparum 3D7 trophozoites at 6 uM after 48 hrs by Giemsa staining; assay type: functional, organism-based
Plasmodium falciparum [25] = assay: Induction of apoptosis in chloroquine-sensitive Plasmodium falciparum 3D7 trophozoites assessed as chromatin condensation at 6 uM at 18 hrs by Hoechst 33342 staining; assay type: functional, organism-based; procedure, shortened: as §4
Plasmodium falciparum [26] = assay: Induction of apoptosis in ring stage chloroquine-sensitive Plasmodium falciparum 3D7 assessed as disruption of mitochondrial membrane potential at 6 uM by JC-1 staining; assay type: functional, organism-based; procedure, shortened: as §6
Plasmodium falciparum [27] = assay: Growth inhibition of ring stage chloroquine-sensitive Plasmodium falciparum 3D7 at 6 uM treated for 48 hrs following washout incubated for 48 hrs in drug free medium by SYBR green 1-based fluorescence assay; assay type: functional, organism-based
Procedure, shortened: (§7)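 Stage-specific exposure of synchronized 3D7: rings 48 h, trophozoites 24 h, schizonts 8 h. Drug was removed by media wash and cultures grew 48 h drug-free, in a separate triplicate set. Growth was read by SYBR Green I fluorescence and expressed as percent inhibition relative to drug-free control.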

Plasmodium falciparum [28] = assay: Growth inhibition of chloroquine-sensitive Plasmodium falciparum 3D7 trophozoites at 6 uM treated for 18 hrs followed by washout measured after 54 hrs by Giemsa staining; assay type: functional, organism-based
Plasmodium falciparum [29] = assay: Growth inhibition of chloroquine-sensitive Plasmodium falciparum 3D7 schizonts at 6 uM treated for 8 hrs following washout incubated for 48 hrs in drug free medium by SYBR green 1-based fluorescence assay; assay type: functional, organism-based; procedure, shortened: as §7
Plasmodium falciparum [30] = assay: Growth inhibition of chloroquine-sensitive Plasmodium falciparum 3D7 trophozoites at 6 uM treated for 24 hrs following washout incubated for 48 hrs in drug free medium by SYBR green 1-based fluorescence assay; assay type: functional, organism-based; procedure, shortened: as §7

Compound: COc1cc(OC)c(C(=O)/C=C/c2ccc(/C=C/c3cc(OC)c(O)c(OC)c3)cc2)cc1OC
Ratio IC50 [1]: 0.7 | IC50 [2]: 100 µM | IC50 (Plasmodium falciparum [3]): 4.3 µM | selectivity ratio [4]: > 46.5 | Ratio IC50 [5]: 0.6 | selectivity ratio [6]: 8.4 | IC50 (Plasmodium falciparum [7]): 2.58 µM | IC50 (Plasmodium falciparum [8]): 3.01 µM

Compound: COc1ccc(/C=C/c2cc(OC)c(O)c(OC)c2)cc1
IC50 (Plasmodium falciparum [3]): > 100 µM

Compound: COc1cc(OC)c(OC)cc1/C=C/C(=O)c1ccc(/C=C/c2cc(OC)c(OC)c(OC)c2)cc1
Ratio IC50 [1]: 0.5 | IC50 [2]: 20.5 µM | IC50 (Plasmodium falciparum [3]): 5.2 µM | selectivity ratio [4]: > 38.5 | Ratio IC50 [5]: 0.4 | selectivity ratio [6]: 29.8 | IC50 (Plasmodium falciparum [7]): 2.08 µM | IC50 (Plasmodium falciparum [8]): 2.6 µM

Compound: COc1cc(/C=C/c2ccc(/C=C/c3cc(OC)c(O)c(OC)c3)cc2)cc(OC)c1O
IC50 (Plasmodium falciparum [3]): 11 µM

Compound: COc1cc(OC)c(OC)cc1/C=C/C(=O)c1ccc(/C=C/c2cc(OC)c(OS(=O)(=O)c3ccc(C)cc3)c(OC)c2)cc1
IC50 (Plasmodium falciparum [3]): > 100 µM

Compound: COc1cc(OC)c(OC)cc1/C=C/C(=O)c1cccc(C(=O)/C=C/c2cc(OC)c(OC)cc2OC)c1
IC50 (Plasmodium falciparum [3]): 2.8 µM

Compound: COc1cc(OC)c(OC)cc1/C=C/C(=O)c1ccc(/C=C/c2cc(OC)c(O)c(OC)c2)cc1
Ratio IC50 [1]: 2.9 | Activity (Plasmodium falciparum [9]): Active | Activity (Plasmodium falciparum [10]): Active | inhibition (Plasmodium falciparum [11]): inactive | IC50 [2]: 37.5 µM | Activity (Plasmodium falciparum [12]): Active | growth inhibition (GI) (Plasmodium falciparum [13]): inactive | IC50 (Plasmodium falciparum [3]): 2.2 µM | selectivity ratio [4]: 42.3 | Activity (Plasmodium falciparum [14]): inactive | Ratio IC50 [5]: 0.64 | growth inhibition (GI) (Plasmodium falciparum [15]): inactive | Activity (Plasmodium falciparum [16]): Active | growth inhibition (GI) (Plasmodium falciparum [17]): Active | selectivity ratio [6]: 45.5 | Activity (Plasmodium falciparum [18]): Active | inhibition (Plasmodium falciparum [19]): inactive | Activity (Plasmodium falciparum [20]): Active | IC50 (Plasmodium falciparum [7]): 1.4 µM | Activity (Plasmodium falciparum [21]): Active | Activity (Plasmodium falciparum [22]): Active | growth inhibition (GI) (Plasmodium falciparum [23]): Active | Activity (Plasmodium falciparum [24]): Active | Activity (Plasmodium falciparum [25]): Active | Activity (Plasmodium falciparum [26]): Active | growth inhibition (GI) (Plasmodium falciparum [27]): Active | growth inhibition (GI) (Plasmodium falciparum [28]): Active | IC50 (Plasmodium falciparum [8]): 6.4 µM | growth inhibition (GI) (Plasmodium falciparum [29]): inactive | growth inhibition (GI) (Plasmodium falciparum [30]): Active

The next lines start with the values.

IC50 (Plasmodium falciparum [3]): > 100 µM
Compound: COc1ccc(/C=C/C(=O)c2ccc(/C=C/c3ccccc3)cc2)cc1

IC50 (Plasmodium falciparum [3]): 25.6 µM
Compound: O=C(/C=C/c1c[nH]c2ccc(Cl)cc12)c1ccc(/C=C/c2ccccc2)cc1

IC50 (Plasmodium falciparum [3]): 36.3 µM
Compound: O=C(/C=C/c1cccs1)c1ccc(/C=C/c2ccccc2)cc1

IC50 (Plasmodium falciparum [3]): 15 µM
Compound: COc1ccc(/C=C/C(=O)c2ccc(/C=C/c3cc(OC)c(O)c(OC)c3)cc2)cc1

IC50 (Plasmodium falciparum [3]): 29.5 µM
Compound: COc1ccc(/C=C/C(=O)c2ccc(/C=C/c3ccccc3)cc2)cc1OC

IC50 (Plasmodium falciparum [3]): 66 µM
Compound: COc1ccc(C(=O)/C=C/c2ccc(/C=C/c3ccc(O)c(OC)c3)cc2)cc1
